{"source": "PubChem BioAssay AID504382", "about": "(The Scripps Research Institute Molecular Screening Center, 2011)", "note": "Screen size: about 2,500 compounds; about 460 (18%) were called active. Only a sample is shown. A number with no mark means an inactive call.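 How the source made its calls: active means mean activation above a cutoff of low control average plus 3 SD from the earlier screen (cut at about 12% in these data); inactive means the rest.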", "data": [{"test": "IANBD-channel fluorescence artefacts in buffer – biochemical, artefact control for cardiac RTF calcium sensitizer project, confirmation (AID 504382)", "conditions": "IANBD fluorescence interference counterscreen, EC20 Ca2+, at 7.2 µM, active compounds read high", "in_short": "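Doses – one dose of 7.2 µM, 0.7% DMSO · Buffer or medium – MOPS/KCl/MgCl2/EGTA/NTA/DTT buffer, pH 7.2 · Probe or stimulus – Ca2+ fixed at EC20, 0.472 mM · Measured by – fluorescence intensity, excitation 480 nm, emission 540 nm · Read-out – fluorescence interference versus control range · Timing – 15 min compound exposure at 25 °C · Replication – triplicate wells per compound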", "values": [{"compound": "Cc1cc(Cl)nc(N)n1", "fluorescence artifact activation": "14.3% (active)"}, {"compound": "COc1ccc2c3c([nH]c2c1)C(C)=NCC3", "fluorescence artifact activation": "0.04%"}, {"compound": "CN(C)P(=O)(CCl)Nc1ccccc1", "note": "(configuration not stated)", "fluorescence artifact activation": "10%"}, {"compound": "O=C1NC(=O)N(c2ccc3c(c2)OCO3)C(=O)/C1=C/c1ccc(N2CCCC2)o1", "fluorescence artifact activation": "0.12%"}, {"compound": "CCOc1ccc(N2C(=O)NC(=O)/C(=C\\c3ccc(N4CCCCC4)o3)C2=O)cc1", "fluorescence artifact activation": "51.4% (active)"}, {"compound": "CC1=NCCc2c1[nH]c1cc(O)ccc21", "fluorescence artifact activation": "0.1%"}, {"compound": "C=CCN1C(=O)/C(=C/c2ccc(N3CCOCC3)o2)C(=O)NC1=S", "fluorescence artifact activation": "5.89%"}, {"compound": "CCCCCCC(=O)N/N=C/c1c(O)n(CCc2ccccc2)c(=O)[nH]c1=O", "fluorescence artifact activation": "0.04%"}, {"compound": "COc1ccc(N=Nc2c(O)[nH]c(=S)[nH]c2=O)cc1", "fluorescence artifact activation": "0.58%"}, {"compound": "CCN(CC)c1ccc(C=C2C(=O)N(C)C(=S)N(C)C2=O)o1", "fluorescence artifact activation": "-0.01%"}, {"compound": "CN1Cc2c(c(C#N)c(N)n(C)c2=S)CC1(C)C", "fluorescence artifact activation": "-0.06%"}, {"compound": "CCn1c(O)c(C=Nc2ccc(N3CCOCC3)cc2)c(=O)n(CC)c1=S", "fluorescence artifact activation": "23.9% (active)"}, {"compound": "CCN(CC)c1ccc(/C=C2\\C(=O)NC(=S)N(C)C2=O)o1", "fluorescence artifact activation": "7.26%"}, {"compound": "FC(F)(F)c1ccc2c(c1)nnn2C1CCN(Cc2nnnn2Cc2ccccc2)CC1", "fluorescence artifact activation": "0.25%"}, {"compound": "CNS(=O)(=O)c1ccc(N=Cc2c(O)n(-c3ccccc3)c(=O)[nH]c2=O)cc1", "fluorescence artifact activation": "8.1%"}, {"compound": "Cc1cc(C=C(C#N)C#N)ccc1N1CCCC1", "fluorescence artifact activation": "0.79%"}, {"compound": "CCN1C[C@]2(CO)CC[C@H](OC)[C@@]34C5C[C@H]6[C@H](OC)C5[C@](O)(C[C@H]6OC)[C@@H](C(OC)C23)[C@@H]14", "note": "(some centres not stated)", "fluorescence artifact activation": "2.26%"}, {"compound": "O=C1NC(=O)C(=Cc2ccc(N3CCOCC3)o2)C(=O)N1", "fluorescence artifact activation": "-0.04%"}, {"compound": "Cc1ccccc1N1C(=O)NC(=O)/C(=C\\c2cc(Br)c(N3CCOCC3)o2)C1=O", "fluorescence artifact activation": "-0.03%"}, {"compound": "O=c1[nH]c(=O)n(C2CCCCC2)c(O)c1/C=C/C=Nc1ccccc1", "fluorescence artifact activation": "0.28%"}, {"compound": "COCCNC(=O)c1c(N)n(Cc2ccco2)c2nc3ccccc3nc12", "fluorescence artifact activation": "1.48%"}, {"compound": "O=c1[nH]c(=S)n(-c2ccccc2Cl)c(O)c1C=NCCN1CCNCC1", "fluorescence artifact activation": "660% (active)"}, {"compound": "O=c1[nH]c(=O)n(-c2ccccc2)c(O)c1/C=C/C=Nc1ccccc1", "fluorescence artifact activation": "0.01%"}, {"compound": "Nc1ccc2ccc3cccc[n+]3c2c1", "fluorescence artifact activation": "0.21%"}, {"compound": "CCCCn1c(O)c(C(=O)/C=C/c2c[nH]c3ccccc23)c(=O)[nH]c1=O", "fluorescence artifact activation": "3%"}, {"compound": "COc1ccccc1N1C(=O)NC(=O)/C(=C/c2ccc3c4c(cccc24)CC3)C1=O", "fluorescence artifact activation": "0.07%"}, {"compound": "Cc1ccc(-n2c(O)c(C=NCC3CCCO3)c(=O)[nH]c2=O)c(C)c1", "note": "(configuration not stated)", "fluorescence artifact activation": "0.07%"}, {"compound": "COC(=O)C1=C(c2ccc(F)cc2OCc2ccccc2)C[C@@H]2CC[C@H]1N2C(=O)NCc1ccc(OC)c(OC)c1", "fluorescence artifact activation": "57% (active)"}, {"compound": "C[C@]12CCC(=O)C=C1CC[C@@H]1[C@@H]2CC[C@]2(C)C(=O)CC[C@@H]12", "fluorescence artifact activation": "0.01%"}, {"compound": "CN1CCc2cc3c(c4c2C1Cc1ccccc1-4)OCO3", "note": "(configuration not stated)", "fluorescence artifact activation": "0.18%"}, {"compound": "CCN(CC)CCCOC(=O)C(OC(C)C)(c1ccccc1)c1ccccc1", "fluorescence artifact activation": "17.1% (active)"}, {"compound": "COc1cc(/C=C2/C(=O)NC(=O)N(c3ccc(C)cc3)C2=O)cc(OC)c1OC", "fluorescence artifact activation": "0.06%"}, {"compound": "Cn1c(O)c(/C=C/C=Nc2ccccc2)c(=O)n(C)c1=O", "fluorescence artifact activation": "-0.08%"}, {"compound": "CC(C)C[C@H]1C(=O)N2CCC[C@H]2[C@]2(O)O[C@](NC(=O)[C@@H]3C=C4c5cccc6[nH]cc(c56)C[C@H]4N(C)C3)(C(C)C)C(=O)N12", "fluorescence artifact activation": "0.12%"}, {"compound": "CC1(C)OC(c2ccccc2)=C/C(=C/C=C2C(=O)NC(=O)NC2=O)O1", "fluorescence artifact activation": "0.3%"}, {"compound": "CCN(CC)c1ccc(/C=C/[N+](=O)[O-])cc1", "fluorescence artifact activation": "3.43%"}, {"compound": "CCCCC(=O)N/N=C/c1c(O)n(CC)c(=S)n(CC)c1=O", "fluorescence artifact activation": "0.21%"}, {"compound": "N#CC(C#N)=Cc1ccc(-c2ccccc2F)o1", "fluorescence artifact activation": "6.89%"}, {"compound": "O=c1[nH]c(O)c(C=Nc2ccccc2Oc2ccccc2)c(=O)[nH]1", "fluorescence artifact activation": "0.37%"}, {"compound": "C=CCn1c(O)c(C=NC2CCN(Cc3ccccc3)CC2)c(=O)[nH]c1=O", "fluorescence artifact activation": "-0.06%"}, {"compound": "CN1C[C@H](CO)C=C2c3cccc4[nH]cc(c34)C[C@H]21", "fluorescence artifact activation": "0.35%"}, {"compound": "COc1ccc(OC)c(-n2c(O)c(C=NCCN3CCNCC3)c(=O)[nH]c2=S)c1", "fluorescence artifact activation": "3.37%"}, {"compound": "Cc1cc(N2CCCC2)ccc1C=C(C#N)C#N", "fluorescence artifact activation": "17.8% (active)"}, {"compound": "Cc1ccc(-n2c(O)c(/C=C/C=Nc3ccccc3)c(=O)[nH]c2=O)cc1", "fluorescence artifact activation": "7.82%"}, {"compound": "CCN(CC)c1ccc(N=Cc2c(O)n(Cc3ccco3)c(=O)[nH]c2=O)cc1", "fluorescence artifact activation": "0.1%"}, {"compound": "O=[N+]([O-])c1ccc(N2CCCC2)c2ncccc12", "fluorescence artifact activation": "9.73%"}, {"compound": "COC(=O)C1=C(c2cccc(OC)c2OC)C[C@@H]2CC[C@H]1N2C(=O)NCc1ccco1", "fluorescence artifact activation": "1.08%"}, {"compound": "O=[N+]([O-])c1ccc(N2CCCCCC2)c2nonc12", "fluorescence artifact activation": "6.24%"}, {"compound": "COC(=O)C1=C(c2cccc(OC)c2OC)C[C@@H]2CC[C@H]1N2C(=O)NCCCOC(C)C", "fluorescence artifact activation": "0.79%"}, {"compound": "COC(=O)[C@H]1C[C@@H]1[C@H](NP(=O)(c1ccccc1)c1ccccc1)c1ccccc1", "fluorescence artifact activation": "0.01%"}, {"compound": "COc1ccc(N2C(=O)NC(=O)/C(=C\\c3cn(C)c4ccccc34)C2=O)cc1", "fluorescence artifact activation": "-0.05%"}, {"compound": "CCOC(=O)c1ccccc1C(=O)OCC", "fluorescence artifact activation": "1510% (active)"}, {"compound": "Nc1c(C(=O)NCC2CCCO2)c2nc3ccccc3nc2n1Cc1ccco1", "note": "(configuration not stated)", "fluorescence artifact activation": "732% (active)"}, {"compound": "CN1C(=O)C(=Cc2ccc(N3CCCCCC3)o2)C(=O)N(C)C1=S", "fluorescence artifact activation": "35.9% (active)"}, {"compound": "CCN(CC)C(=O)c1ccc(NC(=O)COc2ccc([N+](=O)[O-])cc2Cl)cc1", "fluorescence artifact activation": "0.19%"}, {"compound": "Cc1cc2c(C(F)(F)F)cc(=O)oc2c2c1NCCC2", "fluorescence artifact activation": "26.6% (active)"}, {"compound": "Cc1cccc(N2C(=O)/C(=C/c3ccc(N4CCN(C)CC4)o3)C(=O)NC2=S)c1C", "fluorescence artifact activation": "0.2%"}]}]}
